# Published values from different studies.
# Protocols differ between the studies behind these lines.
# Organism: Mycobacterium tuberculosis
# Read-out: microbial growth
SMILES,test,test system,conditions,measurement,result
Cc1cc2nc(C(=O)N(C)C)cc(-c3ccccc3Cl)c2c(C)c1-c1ccncc1,,H37RV,,MIC90,20 µM
Nc1nc(-c2cccc(-c3ccccc3)c2)nc2c1ncn2[C@@H]1O[C@H](COS(=O)(=O)NC(=O)c2ccccc2O)[C@@H](O)[C@H]1O,,H37RV,pH 6.6,MIC99,25 to 50 µM
Nc1sc2c(c1C(=O)NC13CC4CC(CC(C4)C1)C3)CCCC2,resazurin,H37RV,,MIC,> 300 µM
COc1cccc2c1C(=O)c1c(O)c3c(c(O)c1C2=O)C[C@@](O)(C(C)=O)C[C@@H]3O[C@H]1C[C@H](N)[C@H](O)[C@H](C)O1,resazurin,H37RV,,MIC,1.25 µM
Nc1sc2c(c1C(=O)O)CCN(C(=O)OCc1ccccc1)C2,resazurin,H37RV,,MIC,> 300 µM
CO[C@H]1/C=C/O[C@@]2(C)Oc3c(C)c(O)c4c(O)c(c(/C=N/N5CCN(C)CC5)c(O)c4c3C2=O)NC(=O)/C(C)=C\C=C\[C@H](C)[C@H](O)[C@@H](C)[C@@H](O)[C@@H](C)[C@H](OC(C)=O)[C@@H]1C,resazurin,ATCC27294 H37RV,7 days,MIC,0.06 µg/mL
Nc1nc(-c2ccc(-c3ccccc3)cc2)nc2c1ncn2[C@@H]1O[C@H](COS(=O)(=O)NC(=O)c2ccccc2O)[C@@H](O)[C@H]1O,,H37RV,pH 6.6,MIC99,25 to 50 µM
CCOC(=O)c1c(NC(=O)c2c(F)c(F)c(F)c(F)c2F)sc2c1CCN(CC)C2,resazurin,H37RV,,IC50,650 nM
CC(=O)[C@]1(O)Cc2c(O)c3c(c(O)c2[C@@H](O[C@H]2C[C@H](N)[C@H](O)[C@H](C)O2)C1)C(=O)c1ccccc1C3=O,resazurin,H37RV,,MIC,80 µM
[H]/N=C(/N)N[C@H]1[C@H](O)[C@@H](O)[C@H](O[C@@H]2O[C@@H](C)[C@](O)(C=O)[C@H]2O[C@@H]2O[C@@H](CO)[C@H](O)[C@@H](O)[C@@H]2NC)[C@@H](N/C(N)=N\[H])[C@@H]1O,disc diffusion,ATCC25177,"5 µg/disc, 12 days",inhibition zone,30 mm
CCOC(=O)c1c(NC(=O)c2c(F)c(F)c(F)c(F)c2F)sc2c1CCN(C(=O)OC(C)(C)C)C2,resazurin,H37RV,,MIC,< 100 µM
CCCCOC(=O)Nc1cc2nc(C3CCCCC3)[nH]c2cc1N1CCCC1,resazurin,H37RV,,MIC99,0.39 µg/mL
Cc1cccc(C)c1-c1ccnc2cc(C)c(-c3ccc(CN4CCOCC4)cc3)c(C)c12,,H37RV,,MIC90,5 µM
O=C(Nc1cc2nc(C3CCCCC3)[nH]c2cc1N1CCCC1)OCc1ccccc1,resazurin,H37RV,,MIC99,1.56 µg/mL
Cc1cc2nc(C(=O)O)cc(-c3ccccc3Cl)c2c(C)c1-c1ccncc1,,H37RV,,MIC90,80 µM
